B1: Osa-1-4 twister ribozyme (parent)
chain: CCGCCUAACACUGCCAAUGCCGGUCCCAAGCCCGGAUAAAAGUGGAGGGGGCGG

Variants of: B1
Test: self-cleavage, relative activity (ratio to wild type); higher = more cleavage; co-transcriptional
Method in brief: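 In vitro transcription at 37 °C for 2 h allowed the twister ribozyme to cleave itself as it was made. Its 54-nucleotide Oryza sativa template had been synthesised with 97 % wild-type base and 1 % of each other base at the 48 positions downstream of the cleavage site. A template-switching oligonucleotide was used for reverse transcription, followed by PCR amplification and deep sequencing. Whether reads carried upstream sequence set the cleavage status, and relative activity is the fraction cleaved normalised to wild type.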

Row | Variant | self-cleavage
1 | C14A G19A | 0.1
2 | C14A U24A | 0.03
3 | C14A U24C | 0.04
4 | C14A U24G | 0.02
5 | C14A G30U | 0.62
6 | C14A G30A | 0.02
7 | C14A G30C | 0.03
8 | G13U G53A | 0.03
9 | G13U G53U | 0.02
10 | G13U G53C | 0.01
11 | G13C G22C | 0.01
12 | G13C G22A | 0.03
13 | G13C G22U | 0.02
14 | C14G G50A | 0.13
15 | C14G G50C | 0.08
16 | C14G G50U | 0.1
17 | C14G C52U | 0.18
18 | C14G C52G | 0.13
19 | C14G C52A | 0.14
20 | C14A G53U | 0.05
21 | C14A G53A | 0.06
22 | C14A G53C | 0.02
23 | G13A G50A | 0.14
24 | G13A G50U | 0.08

Row | Variant | self-cleavage
25 | G13A G50C | 0.06
26 | G13U G48A | 0.01
27 | G13U G48C | 0.01
28 | G13U G48U | 0.01
29 | G13C U24A | 0.02
30 | G13C U24C | 0.03
31 | G13C U24G | 0.01
32 | C14A U18G | 0.11
33 | C14A U18A | 0.09
34 | C14A U18C | 0.11
35 | C14A G47U | 0.05
36 | C14A G47C | 0.03
37 | C14A G47A | 0.04
38 | G13C U37C | 0.03
39 | G13C U37A | 0.02
40 | G13C U37G | 0.04
41 | C14G C21A | 0.09
42 | C14G C21G | 0.05
43 | C14G C21U | 0.16
44 | G13A G51C | 0.02
45 | G13A G51U | 0.04
46 | G13A G51A | 0.05
47 | G13C G49C | 0.01
48 | G13C G49U | 0.01

Row | Variant | self-cleavage
49 | G13C G49A | 0.01
50 | G13C G50A | 0.03
51 | G13C G50C | 0.02
52 | G13C G50U | 0.02
53 | C14A G23C | 0.02
54 | C14A G23U | 0.02
55 | C14A G23A | 0.05
56 | G13C G54U | 0.04
57 | G13C G54A | 0.03
58 | G13C G54C | 0.02
59 | C14G C9A | 0.04
60 | C14G C9U | 0.08
61 | C14G C9G | 0.16
62 | G13C G47A | 0.02
63 | G13C G47C | 0.01
64 | G13C G47U | 0.02
65 | C14A G51U | 0.04
66 | C14A G51C | 0.02
67 | C14A G51A | 0.06
68 | C14G C31G | 0.15
69 | C14G C31U | 0.05
70 | C14G C31A | 0.02
71 | C14G C25G | 0.07
72 | C14G C25A | 0.03

Row | Variant | self-cleavage
73 | C14G C25U | 0.12
74 | C14G G30C | 0.64
75 | C14G G30U | 0.14
76 | C14G G30A | 0.07
77 | C14A C31U | 0.04
78 | C14A C31A | 0.03
79 | C14A C31G | 0.02
80 | C14G G13C | 0.01
81 | C14G G13A | 0.07
82 | C14G G13U | 0.05
83 | C14A U12C | 0.05
84 | C14A U12G | 0.06
85 | C14A U12A | 0.08
86 | C14A G48U | 0.02
87 | C14A G48A | 0.02
88 | C14A G48C | 0.02
89 | C14G C20U | 0.22
90 | C14G C20A | 0.17
91 | C14G C20G | 0.16
92 | C14A G34U | 0.05
93 | C14A G34C | 0.05
94 | C14A G34A | 0.07
95 | G13U G23U | 0.02
96 | G13U G23C | 0

Row | Variant | self-cleavage
97 | G13U G23A | 0.02
98 | G13C U43C | 0.02
99 | G13C U43A | 0.03
100 | G13C U43G | 0.03
101 | C14A C32G | 0.03
102 | C14A C32U | 0.03
103 | C14A C32A | 0.05
104 | G13A G53C | 0.03
105 | G13A G53U | 0.05
106 | G13A G53A | 0.06
107 | C14G G49A | 0.04
108 | C14G G49U | 0.03
109 | C14G G49C | 0.03
110 | G13U G30C | 0.01
111 | G13U G30U | 0.01
112 | G13U G30A | 0.01
113 | C14A C25A | 0.05
114 | C14A C25U | 0.07
115 | C14A C25G | 0.02
116 | C14A U37G | 0.15
117 | C14A U37C | 0.12
118 | C14A U37A | 0.07
119 | C14G G44U | 0.08
120 | C14G G44A | 0.23

Row | Variant | self-cleavage
121 | C14G G44C | 0.07
122 | G13U U24A | 0.01
123 | G13U U24G | 0.02
124 | G13U U24C | 0.03
125 | G13U U18C | 0.03
126 | G13U U18G | 0.05
127 | G13U U18A | 0.03
128 | G13U G42A | 0.02
129 | G13U G42C | 0.01
130 | G13U G42U | 0.01
131 | G13C U12A | 0.03
132 | G13C U12C | 0.03
133 | G13C U12G | 0.56
134 | G13U G44C | 0.03
135 | G13U G44U | 0.04
136 | G13U G44A | 0.03
137 | G13U G45U | 0.02
138 | G13U G45C | 0.01
139 | G13U G45A | 0.02
140 | C14G C26G | 0.07
141 | C14G C26A | 0.03
142 | C14G C26U | 0.07
143 | C14G G47C | 0.04
144 | C14G G47U | 0.04

Row | Variant | self-cleavage
145 | C14G G47A | 0.05
146 | G13A U43G | 0.04
147 | G13A U43C | 0.05
148 | G13A U43A | 0.05
149 | C14A C27U | 0.04
150 | C14A C27G | 0.03
151 | C14A C27A | 0.07
152 | G13U U43C | 0.03
153 | G13U U43A | 0.02
154 | G13U U43G | 0.04
155 | C14G G51A | 0.08
156 | G13C G48C | 0.02
157 | G13C G48U | 0.01
158 | G13C G48A | 0.01
159 | G13U G19C | 0.01
160 | G13U G19A | 0.03
161 | G13U G19U | 0.04
162 | G13C G34C | 0.02
163 | G13C G34A | 0.04
164 | G13C G34U | 0.03
165 | C14A G50C | 0.08
166 | C14A G50U | 0.07
167 | C14A G50A | 0.09
